Measurements from PMC5395206 (Journal of chemical information and modeling, 2016).

Legend:
[1] = system: CB2 F197 replaced with valine; conditions: cited from earlier work
[2] = molecular target: CB2 (Homo sapiens, UniProt P34972); assay: Radioligand competition binding assay, [3H]CP-55,940 displacement; conditions: inhibition of [3H]CP-55,940 (3 nM) binding to CB2 membrane protein
Summary of the method: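 CB2 membrane protein (5 μg) incubated with [3H]CP-55,940 (3 nM final) and serial dilutions of test compound. Compound was diluted in binding buffer with 10% DMSO and 0.4% methylcellulose. Incubation was 1 h at 30 °C with gentle shaking, then GF/B filtration and scintillation counting. Run in duplicate, reported as mean ± SEM; Ki from nonlinear regression.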

[3] = system: human CB2 receptors; assay: LANCE cAMP assay in CB2-transfected CHO cells; assay type: cell-based
Summary of the method: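 CHO cells stably transfected with wild-type human CB2, seeded at 2000 cells/well in RPMI-1640 with 1% dialyzed FBS, 25 mM HEPES and G-418, cultured overnight. Added cAMP antibody plus RO20-1724 (50 μM final) in DPBS/0.1% BSA, then test compound or forskolin (5 μM final). Incubated 45 min at RT, plus 1 h with detection reagent. TR-FRET read at ex 340/em 665 nm. ≥2 independent experiments in triplicate; EC50 from nonlinear regression.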

[4] = CHO cells expressing human CB2, forskolin-induced cAMP

CB2, sequence (P34972 whole entry): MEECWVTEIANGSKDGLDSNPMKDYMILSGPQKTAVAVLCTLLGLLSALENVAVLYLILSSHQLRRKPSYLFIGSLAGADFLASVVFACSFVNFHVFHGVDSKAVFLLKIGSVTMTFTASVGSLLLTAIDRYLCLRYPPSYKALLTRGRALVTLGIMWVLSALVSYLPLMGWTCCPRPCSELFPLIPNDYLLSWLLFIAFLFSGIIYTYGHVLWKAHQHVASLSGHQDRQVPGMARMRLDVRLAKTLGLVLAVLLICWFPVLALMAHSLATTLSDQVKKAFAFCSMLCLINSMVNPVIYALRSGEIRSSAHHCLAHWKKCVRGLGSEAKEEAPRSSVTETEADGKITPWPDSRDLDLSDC

In the case of `CCCCC/C=C\C/C=C\C/C=C\C/C=C\CCCC(=O)NCCO` [AEA], the “Effect of replacement of F197 with valine on association” value (from here on “Effect of replacement of F197”) [1] is given as “no effect”.

For `CCCCCCC(C)(C)c1ccc([C@@H]2C[C@H](O)CC[C@H]2CCCO)c(O)c1` [CP55940], the “Effect of replacement of F197” value [1] is given as “no effect”.

Molecule `CC1CN(CCOC(=O)Nc2ccc(Cl)cc2)CCN1C(C)(C)C` (stereo not shown) [NSC93299] has a Ki [2] of 2240 nM.

Molecule `Cc1ccc(OCc2c(COc3ccc(Cl)cc3)sc3ccc(Cl)cc23)cc1` [NSC162677] has a Ki [2] of 1550 nM.

In the case of `Cc1ccc(S(=O)(=O)N(Cc2ccc(Cl)cc2)S(=O)(=O)c2ccc(C)cc2)cc1` [NSC273936], the Ki [2] is reported as 346 nM.

For `Cc1ccc(S(=O)(=O)N(CCc2ccc(Cl)cc2)S(=O)(=O)c2ccc(C)cc2)cc1` [NSC273939], the Ki [2] was 192 nM.

In the case of `Cc1ccc(S(=O)(=O)N(CCc2ccccc2)S(=O)(=O)c2ccc(C)cc2)cc1` [NSC273940], the Ki [2] is reported as 195 nM.

With `Cc1ccc(S(=O)(=O)NC(CC(=O)OCc2ccccc2)C(=O)OCc2ccccc2)cc1` (stereo not shown) [NSC296950] the “Functional activity in LANCE cAMP assay” value [3, 4] was “inverse agonist” and the Ki [2] was 2360 nM.

For `CCN(CC)CCCNc1cccc2ccc(OC)nc12.I` [NSC402300], the “Functional activity in LANCE cAMP assay” value ([3]; at concentrations above 10 μM) was “inverse agonist”, the “Functional activity in LANCE cAMP assay” value ([3]; at concentrations below 10 μM) was “neutral antagonist” and the Ki [2] was 398 nM.

Molecule `Cc1ccc(C)c(NC(=O)CCC(=O)C(C#N)c2nc3ccccc3s2)c1` (stereo not shown) [NSC618804] has a Ki [2] of 656 nM.

For `COC(=O)CCc1c(Cc2ccc[nH]2)[nH]c(C(=O)OCc2ccccc2)c1C` [NSC669611], the “Functional activity in LANCE cAMP assay” value [3, 4] was “behaves similarly to NSC402300”, the “Functional activity in LANCE cAMP assay” value ([3]; at concentrations below 10 μM) was “neutral antagonist” and the Ki [2] was 923 nM.

Molecule `COc1ccc(C(=O)c2nc3ccccc3n2CC(=O)c2ccc(Cl)cc2)cc1` [NSC745454] has a Ki [2] of 1550 nM.

For `Cc1c(C(=O)c2cccc3ccccc23)c2cccc3c2n1[C@H](CN1CCOCC1)CO3` [WIN55,212-2], the “Decrease in binding affinity to CB2 on replacement of F197 with valine” value [1] is listed as 14 fold.

In the case of `CCCCCCC(C)(C)c1cc(O)c2c(c1)OC(C)(C)[C@@H]1CC=C(CO)C[C@@H]21` [hU-210], the “Effect of replacement of F197” value [1] is given as “no effect”.
